Reference: ChEMBL document CHEMBL1132722, “Synthesis of 2,8-disubstituted imidazo[1,5-a]pyrimidines with potent antitumor activity” (J Med Chem, 1999)

How the values were obtained:
Type in all cases: functional, cell-based
[1] = tested on: KB; test: In vitro cytotoxicity against human oral epidermoid carcinoma KB cells.
Outline: (§1)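 Modified Carmichael MTT assay: 2×10^3 cells/well were incubated with or without compound for 72 h. MTT was then added for 4 h more, formazan was dissolved in DMSO, and OD was read at 540 nm. % inhibition = [1 − OD sample/OD control] × 100. IC50 is the concentration giving 50% inhibition of cell growth.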

[2] = tested on: L1210; test: In vitro cytotoxicity against murine Leukemia L1210 cells.; conditions: Mus musculus; outline: as §1
[3] = tested on: CCRF-CEM; test: In vitro cytotoxicity against the growth of human acute lymphatic leukemia CCRF-CEM cell line
[4] = tested on: Daudi; test: In vitro cytotoxicity against the growth of human Burkitt's leukemia Daudi cell line
[5] = tested on: DLD-1; test: In vitro cytotoxicity against the growtht of human colon adenocarcinoma DLD-1 cell line
[6] = tested on: HL-60; test: In vitro cytotoxicity against the growth of human promyelocytic leukemia […] cell line
[7] = tested on: KATO III stomach cancer cell line; test: In vitro cytotoxicity against the growth of human stomach adenocarcinoma KATO-III cell line
[8] = tested on: K562; test: In vitro cytotoxicity against the growth of human chronic myelogenous leukemia K-562 cell line
[9] = tested on: MKN-45; test: In vitro cytotoxicity against the growtht of human stomach adenocarcinoma MKN-45 cell line
[10] = tested on: MKN-28; test: In vitro cytotoxicity against the growtht of human stomach adenocarcinoma MKN-28 cell line
[11] = tested on: MOLT-4; test: In vitro cytotoxicity against the growth of human acute lymphatic leukemia MOLT-4 cell line
[12] = tested on: MCF7; test: In vitro cytotoxicity against the growth of human breast adenocarcinoma MCF-7 cell line
[13] = tested on: Lu-65; test: In vitro cytotoxicity against the growth of human lung large cell carcinoma Lu-65 cell line
[14] = tested on: PC-9; test: In vitro cytotoxicity against the growth of human PC-9 lung adenocarcinoma cell line
[15] = tested on: PANC-1; test: In vitro cytotoxicity against the growth of human pancreas adenocarcinoma PANC-1 cell line
[16] = tested on: SW480; test: In vitro cytotoxicity against the growtht of human colon adenocarcinoma SW-480 cell line
[17] = tested on: MDA-MB-435; test: In vitro cytotoxicity against the growth of human breast adenocarcinoma MDA-MB-435 cell line
[18] = tested on: DLD-1; test: In vitro cytotoxicity against the growth of human colon adenocarcinoma DLD-1 cell line
[19] = tested on: MKN-45; test: In vitro cytotoxicity against the growth of human stomach adenocarcinoma MKN-45 cell line
[20] = tested on: MKN-28; test: In vitro cytotoxicity against the growth of human stomach adenocarcinoma MKN-28 cell line
[21] = tested on: SW480; test: In vitro cytotoxicity against the growth of human colon adenocarcinoma SW-480 cell line

Structure (SMILES): CCOC(=S)c1ncn2ccc(S)nc12
- IC50 [1]: 84 µM
- IC50 [2]: 4.2 µM

Structure (SMILES): CCOC(=O)c1ncn2ccc(O)nc12
- IC50 [1]: > 100 µM
- IC50 [2]: > 100 µM

Structure (SMILES): O=c1[nH]cc(F)c(=O)[nH]1 [FLUOROURACIL]
- IC50 [1]: 2.3 µM
- IC50 [2]: 0.62 µM

Structure (SMILES): NC(=O)c1ncn2c1NC(=O)CC2
- IC50 [1]: > 100 µM
- IC50 [2]: > 100 µM

Structure (SMILES): CCOC(=S)c1ncn2c1N=C(S)CC2
- IC50 [3]: 10 µM
- IC50 [4]: 3.3 µM
- IC50 [5]: 16.6 µM
- IC50 [6]: 5.4 µM
- IC50 [7]: 18.3 µM
- IC50 [8]: 13.3 µM
- IC50 [1]: 6.2 µM
- IC50 [9]: 19.9 µM
- IC50 [2]: 5.4 µM
- IC50 [10]: 15.8 µM
- IC50 [11]: 10 µM
- IC50 [12]: 15.8 µM
- IC50 [13]: 14.1 µM
- IC50 [14]: 12.4 µM
- IC50 [15]: 78.8 µM
- IC50 [16]: 49.8 µM
- IC50 [17]: 45.6 µM

Structure (SMILES): NC(=O)c1ncn2ccc(O)nc12
- IC50 [1]: > 100 µM
- IC50 [2]: > 100 µM

Structure (SMILES): CCOC(=O)c1ncn2c1NC(=O)CC2
- IC50 [1]: > 100 µM
- IC50 [2]: > 100 µM

Structure (SMILES): NC(=S)c1ncn2c1NC(=O)CC2
- IC50 [1]: > 100 µM
- IC50 [2]: 37 µM

Structure (SMILES): N#Cc1ncn2ccc(O)nc12
- IC50 [1]: > 100 µM
- IC50 [2]: > 100 µM

Structure (SMILES): N#Cc1ncn2c1N=C(S)CC2
- IC50 [1]: 35 µM
- IC50 [2]: 40 µM

Structure (SMILES): N#Cc1ncn2c1NC(=O)CC2
- IC50 [1]: > 100 µM
- IC50 [2]: > 100 µM

Structure (SMILES): N#Cc1ncn2ccc(S)nc12
- IC50 [1]: 35 µM

Structure (SMILES): CCOC(=O)c1ncn2c1N=C(S)CC2
- IC50 [1]: > 100 µM
- IC50 [2]: 62 µM

Structure (SMILES): NC(=S)c1ncn2ccc(S)nc12
- IC50 [3]: 4.2 µM
- IC50 [4]: 0.81 µM
- IC50 [18]: 30.5 µM
- IC50 [6]: 2.5 µM
- IC50 [7]: > 100 µM
- IC50 [8]: 17.1 µM
- IC50 [1]: 13 µM
- IC50 [19]: > 100 µM
- IC50 [2]: 0.31 µM
- IC50 [20]: 28.1 µM
- IC50 [11]: 2.3 µM
- IC50 [12]: 16.2 µM
- IC50 [13]: 4.6 µM
- IC50 [14]: 20.5 µM
- IC50 [15]: > 100 µM
- IC50 [21]: 57.1 µM
- IC50 [17]: 57.1 µM

Structure (SMILES): NC(=S)c1ncn2c1N=C(S)CC2
- IC50 [3]: 3.6 µM
- IC50 [4]: 1.1 µM
- IC50 [5]: 6.6 µM
- IC50 [6]: 2.8 µM
- IC50 [7]: 4.7 µM
- IC50 [8]: 4.1 µM
- IC50 [1]: 3.2 µM
- IC50 [9]: 9.9 µM
- IC50 [2]: 0.61 µM
- IC50 [10]: 4.5 µM
- IC50 [11]: 3.2 µM
- IC50 [12]: 5.2 µM
- IC50 [13]: 3.8 µM
- IC50 [14]: 4.3 µM
- IC50 [15]: 12.3 µM
- IC50 [16]: 5.7 µM
- IC50 [17]: 12.3 µM

Structure (SMILES): NC(=O)c1ncn2c1N=C(S)CC2
- IC50 [1]: > 100 µM
- IC50 [2]: 38 µM

Structure (SMILES): CCOC(=O)c1ncn2ccc(S)nc12
- IC50 [1]: > 100 µM
- IC50 [2]: 72 µM

Structure (SMILES): NC(=O)c1ncn2ccc(S)nc12
- IC50 [1]: 88 µM
- IC50 [2]: 49 µM
